Assay outcomes as filed in PubChem.
proCasp3 act: activators of human procaspase-3 D3A mutant, primary screen, biochemical, absorbance, PC-3 D3A mutant, single concentration. recombinant procaspase-3 D3A, Ac-DEVD-pNA absorbance 405 nm. activation, % at 8.5 µM. 330,000 tested, 0.11% active;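 active means activation above the mean of all tested compounds plus 3 SD, cut at about 21% in these data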
Target sequence (P42574 whole entry D9A/D28A/D175A): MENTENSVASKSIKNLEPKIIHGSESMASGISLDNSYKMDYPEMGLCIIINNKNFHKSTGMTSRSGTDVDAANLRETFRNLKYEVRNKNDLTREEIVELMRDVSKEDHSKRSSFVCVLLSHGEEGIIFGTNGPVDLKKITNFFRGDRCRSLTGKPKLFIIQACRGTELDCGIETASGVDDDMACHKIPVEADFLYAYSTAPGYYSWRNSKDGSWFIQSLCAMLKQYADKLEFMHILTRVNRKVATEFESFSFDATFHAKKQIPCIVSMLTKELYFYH
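Technique: 405 nm absorbance of p-nitroaniline, reads at 0 and 120 min; Test system: Procaspase-3 D3A mutant; Incubation: 1 h enzyme-compound preincubation, then 2 h substrate reaction, 25 °C; Repeats: singlicate, each compound tested once; Benchmarks: low control DMSO wells, high control DMSO plus 5 µM PC-3 D3A.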
EBNA-1 inh: EBNA-1 DNA-binding inhibitors, primary screen, biochemical, fluorescence polarization. inhibition, % at 14.8 µM. 300,000 tested, 0.34% active; in the data active means inhibition above about 28%
procasp7 counter: procaspase-7 activators, primary screen, counter-screen for procaspase-3 activator project, biochemical, absorbance, HTS, human | Caspase-7 (Homo sapiens), P55210 | recombinant procaspase-7, Ac-DEVD-pNA absorbance 405 nm; D23A/D198A/D206A triple mutant, cannot self-cleave; scale: DMSO 0, 5 µM enzyme 100 | activation, % at 8.5 µM | 330,000 tested, 0.093% active;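 active means percent activation above the screen-wide mean plus 3 SD, cut at about 25% in these data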
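Test system: Procaspase-7 triple mutant (PC-7 D3A). Also added: Ac-DEVD-pNA substrate, 400 µM as added. Schedule: 1 h enzyme–compound preincubation and 2 h substrate reaction, both 25 °C. Signal: p-Nitroaniline absorbance at 405 nm, read at 0 and 120 min. Control set: low DMSO alone, high DMSO plus 5 µM PC-7.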
GSTO1 counter: inhibitors of recombinant GSTO1, primary screen, counter-screen for RBBP9 inhibitor project, biochemical, fluorescence polarization. inhibition, % at 5.96 µM. activity-based probe fluorescence polarization. 300,000 tested, 1.1% active;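 active means inhibition above the campaign mean inhibition plus 3 SD, cut at about 35% in these data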
Target sequence (P78417 whole entry, looked up): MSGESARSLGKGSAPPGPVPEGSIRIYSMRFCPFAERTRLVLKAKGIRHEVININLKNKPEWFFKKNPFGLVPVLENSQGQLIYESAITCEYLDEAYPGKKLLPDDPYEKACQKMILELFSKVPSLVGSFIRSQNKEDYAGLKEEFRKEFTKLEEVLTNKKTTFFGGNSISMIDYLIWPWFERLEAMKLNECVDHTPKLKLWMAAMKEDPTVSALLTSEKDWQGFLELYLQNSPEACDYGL
Apaf1 inhib: inhibitors of human Apaf-1 apoptosome, primary screen, biochemical, DEVD-Rh110 fluorescence, uHTS | Apoptotic protease-activating factor 1 (Homo sapiens), O14727 | reconstituted apoptosome caspase-3 activity | inhibition, % at 20 µM | 330,000 tested, 0.71% active | AID 489030, 2010; active means inhibition of at least 40% at 20 µM
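detection = Rh110 fluorescence intensity | test system = biochemical Apaf-1 apoptosome reconstitution | also added = cytochrome c and DEVD-Rh110 substrate | schedule = 30 min plus 50 min, RT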
ZTA counter: ZTA (EBV) inhibition in EBNA-1 counter-screen | inhibition, % at 11 µM | AID 2234 | P03206 | ZTA-DNA binding, fluorescence polarization | 320,000 tested, 0.15% active; in the data active means inhibition above about 33%
EBNA-1 confirm: EBNA-1 DNA-binding inhibitors, retest, confirmation, biochemical, fluorescence polarization, triplicate. inhibition, % at 14.8 µM. 830 tested, 35% active. Recombinant EBNA-1 DBD, Cy5-DNA fluorescence polarization. shares compounds with EBNA-1 inh;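 active means mean inhibition across replicates above a set limit taken from the earlier primary screen, cut at about 28% in these data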
ZTA counter trip: EBV Zta DNA binding inhibitors, counter-screen for EBNA-1 inhibitor project, biochemical, fluorescence polarization, triplicate. shares compounds with EBNA-1 inh. Zta-ZRE DNA binding, Cy5 fluorescence polarization. AID 2328, 2010. inhibition, % at 11.1 µM. 830 tested, under 10 active;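 active means mean inhibition over triplicates above a set limit taken from the primary EBNA-1 screen, cut at about 37% in these data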;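 further: purified full length Zta protein with Cy5 labeled ZRE DNA probe; inhibitors lower polarization by freeing the labeled DNA probe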
Of the large screens only hits and unclear results are named; the others gave an inactive call (follow-up assays come after a bar, where shown); ! = repeats disagree. Sampled rows, rich in hits. Any-hit rate of the full collection: about 1.8%.

Cc1ccc(C2CC(c3cccs3)=NN2C(=O)CSc2nc(=O)n3cc(C)ccc3n2)cc1 (configuration not stated)	EBNA-1 inh 41.5 | EBNA-1 confirm inactive | ZTA counter trip inactive
CCc1nn(-c2ccccc2)c(=S)c2ccccc12	EBNA-1 inh 35.0 | EBNA-1 confirm inactive | ZTA counter trip inactive
CC(=O)Nc1nnc(SCC(=O)c2ccc3c(c2)Cc2ccccc2-3)s1	EBNA-1 inh 40.1 | EBNA-1 confirm 43.3 | ZTA counter trip inactive
O=S(=O)(Nc1nc(-c2ccccc2)cs1)c1cc(Cl)ccc1Cl	EBNA-1 inh 31 | EBNA-1 confirm inactive | ZTA counter trip inactive
CC(OC(=O)CC(C)c1ccccc1)C(=O)Nc1ccc(Cl)cn1 (configuration not stated)	none (no result: proCasp3 act, EBNA-1 inh, procasp7 counter, GSTO1 counter, ZTA counter)
Cc1sc2ncnc(NCC(O)c3ccc([N+](=O)[O-])cc3)c2c1C (configuration not stated)	none
CCc1ccc(-c2cc(C)no2)cc1S(=O)(=O)NCc1ccccc1OC	none
CCC(=O)Nc1nnc(SCC(=O)c2ccc3c(c2)Cc2ccccc2-3)s1	EBNA-1 inh 31.1 | EBNA-1 confirm inactive | ZTA counter trip inactive
CCn1c(SCC(=O)NCCc2ccccc2)nc2c([nH]c3ccccc32)c1=O	EBNA-1 inh 41.8 | EBNA-1 confirm inactive | ZTA counter trip inactive
Cc1ccc(OCc2cc(C(=O)N(C)CCc3ccccn3)no2)cn1	none
CCCOC(=O)c1cccc(NC(=O)COc2ccc([N+](=O)[O-])cc2)c1	EBNA-1 inh 109.0 | EBNA-1 confirm inactive | ZTA counter trip inactive
CCn1c(CSc2nnc3ccccn23)nc2cc(C(=O)O)ccc21	EBNA-1 inh 45 | EBNA-1 confirm 44 | ZTA counter trip 82
COc1cccc(CNC(=O)c2cc3oc4ccccc4c3n2C)c1OC	EBNA-1 inh 31.6 | EBNA-1 confirm inactive | ZTA counter trip inactive
CN(Cc1cccc(C(F)(F)F)c1)Cc1nc(-c2cnccn2)no1	none
CCOc1ccc(NC(=O)C(=O)N/N=C\c2ccc(CNS(=O)(=O)c3ccccc3)o2)cc1	EBNA-1 inh 63.0 | EBNA-1 confirm 58.1 | ZTA counter trip inactive
Cc1ccc2nc(-c3cccnc3SCC(=O)N3c4ccccc4CC3C)[nH]c2c1 (configuration not stated)	EBNA-1 inh 28 | EBNA-1 confirm 30 | ZTA counter trip inactive
COc1cc(C(=O)Oc2ccc(/C=N/NC(=O)c3ccncc3)cc2)cc(OC)c1OC	EBNA-1 inh 34 | EBNA-1 confirm inactive | ZTA counter trip inactive
Cc1cc(C)cc(NC(=O)C2CCCN(S(=O)(=O)c3c(C)noc3C)C2)c1 (configuration not stated)	EBNA-1 inh 43.9 | EBNA-1 confirm inactive | ZTA counter trip inactive
Cc1ccc(N=Nc2ccc(O)c(/C=N\NC(=O)c3ccc(N)cc3)c2)cc1C	EBNA-1 inh 38 | EBNA-1 confirm inactive | ZTA counter trip inactive
Cc1ccc(S(=O)(=O)N2CCN(c3ccccc3)CC2)s1	none (no result: EBNA-1 inh, GSTO1 counter, ZTA counter)
CSc1nc(C=Nc2ccccc2Cl)c(O)n1Cc1cccc(Cl)c1	none
NS(=O)(=O)c1ccc(NC(=O)COC(=O)/C(=C/c2cccs2)c2cccs2)cc1	EBNA-1 inh 63.8 | EBNA-1 confirm 59.8 | ZTA counter trip inactive
Cc1cc(C(=O)NNC(=O)Nc2ccccc2)no1	none
O=C(c1noc2c1CSc1ccccc1-2)N1CCN(c2ccc(Cl)cc2)CC1	none
CC(C)(C)CN1CCNC[C@H]1Cc1cccc2ccccc12	none
O=C1C=C(c2cccc3c2sc2ccccc23)C[C@@H](c2ccc(F)cc2)C1	none (no result: EBNA-1 inh, GSTO1 counter)
O=C(COc1ccc2cc(Br)ccc2c1Br)N1CCOCC1	none (no result: proCasp3 act, EBNA-1 inh, procasp7 counter, GSTO1 counter, ZTA counter)
NC(=O)c1c(-c2ccc(Cl)cc2Cl)csc1NC(=O)Cc1ccccc1	EBNA-1 inh 29 (no result: Apaf1 inhib) | EBNA-1 confirm inactive | ZTA counter trip inactive
CCC(=O)Nc1cccc(NC(=S)NC(=O)c2cc3ccccc3o2)c1	EBNA-1 inh 31 | EBNA-1 confirm inactive | ZTA counter trip inactive
COc1cc(C(=O)NCCCOC(C)C)ccc1OC1CCN(C(C)=O)CC1	none (no result: proCasp3 act, EBNA-1 inh, procasp7 counter, GSTO1 counter, ZTA counter)
Cc1ccccc1CNC(=O)C1CCN(c2nnc(N3CCCC3=O)s2)CC1	EBNA-1 inh 96.3 | EBNA-1 confirm inactive | ZTA counter trip inactive
CC(C)N(C)S(=O)(=O)c1ccc(NC(=O)C2=COCCO2)cc1	none (no result: EBNA-1 inh, GSTO1 counter)
COc1ccc(-n2nc(C(=O)NCC(=O)N3CCC(C)CC3)c3ccccc3c2=O)cc1	none
Oc1ccc(C[C@@H]2CNCCN2CCc2cccc3ccccc23)cc1	none
Cc1ccc(NC(=O)N2CCCC2C(=O)Nc2c(C)cc(C)cc2C)cc1 (configuration not stated)	none
CCOC(=O)c1cc2cc(CC(=O)c3ccc(OCC)cc3O)ccc2o1	EBNA-1 inh 27.8 | EBNA-1 confirm 29.6 | ZTA counter trip inactive
CN(C(=O)c1ccc(NC(=O)C2CCN(C(=O)OC(C)(C)C)CC2)cc1)C1CCC1	none (no result: EBNA-1 inh, GSTO1 counter, ZTA counter)
COc1ccccc1NS(=O)(=O)c1ccc(C)c(C(=O)NCc2cccnc2)c1	none (no result: EBNA-1 inh, GSTO1 counter)
COc1ccc(CNC(=O)CN(c2ccc(C)cc2)S(=O)(=O)c2c(C)nn(C)c2C)cc1	none
O=C(N[C@@H](Cc1ccccc1)C(=O)OCc1ccccc1)c1ccco1	none (no result: EBNA-1 inh, GSTO1 counter, ZTA counter)
